Marks after values point to notes of the source that are not given here.

Three compounds from publication PMC5096746 (Drug Design, Development and Therapy, 2016) can be followed below.

In data set [1] the test system is NO (nitrite) in RAW264.7 mouse macrophages. Nature of the data set: Nitric oxide. The data set is classed as cell-based. The note with it: 20 µM compound, LPS-stimulated, LPS alone 20.46±1.03.
The test system of the next data set is TNFα. Nature of the data set: In vitro TNFα assay. The data set is classed as cell-based. The note with it: Mus musculus, RAW264.7, read-out: TNFα inhibition. In outline:
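Macrophages grown in RPMI 1640 with 10% FBS, penicillin and streptomycin. Cells preincubated with cytochalasin D (2.5 μM/10^6 cells) for 30 min, then seeded at 2×10^6 cells/mL. LPS added with test compound or celecoxib at 20 μM for 24 h. Supernatant TNFα measured by sandwich ELISA (TMB substrate, 30 min dark, H2SO4 stop, A450) against kit standard.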

In data set [2] the test system is carrageenan-induced rat-paw edema. Nature of the data set: Carrageenan-induced rat-paw edema, in vivo anti-inflammatory activity. Also noted: species or system Wistar rats. Particulars: oral, dose equimolar to ibuprofen 20 mg/kg; for Anti-inflammatory activity (% inhibition ± SEM) 3 hours: 3 hours post-carrageenan; for Anti-inflammatory activity (% inhibition ± SEM) 4 hours: 4 hours post-carrageenan. (In general: The carrageenan paw model is a standard test of acute inflammation.)

For the next data set, the system named is gastric mucosa. Nature of the data set: Acute ulcerogenic activity. The data set is classed as in vivo. The note with it: rats. In outline: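 Rats; controls received 0.5% carboxymethyl cellulose. After dosing, rats were fed a normal diet for 17 h and then killed. Stomachs opened along the greater curvature and mucosa examined under microscopy. Scoring: 0.5 redness, 1 spot ulcer, 1.5 haemorrhagic streaks, 2 ulcers >3 but <5, 3 ulcers >5. Severity index = treated-group mean score minus control mean.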

In the case of `Cc1ccc(-c2cc(C(F)(F)F)nn2-c2ccc(S(N)(=O)=O)cc2)cc1` [Celecoxib, celecoxib], the entries for the “NO (nitrite/mg, mmol/mg) 20 µM” value in data set [1] and in data set [1] (listed as celecoxib) were 7.53 ± 0.23 mmol/mg and 7.53 mmol/mg, respectively. Further, the inhibition at 20 µM in the data set on TNFα was 72%.
For the compound `c1ccc(COc2ccc(-c3nn(-c4ccccc4)cc3CNc3ccccc3)cc2)cc1` [Compound 5a, N-((3-(4-(Benzyloxy)phenyl)-1-phenyl-1H-pyrazol-4-yl)methyl)aniline], in data set [2], the “Anti-inflammatory activity (% inhibition ± SEM) 3 hours” value was 50.77±4.28 ^c % and the “Anti-inflammatory activity (% inhibition ± SEM) 4 hours” value is recorded as 47.91±4.39 ^c %.
Consider `CC(C)Cc1ccc(C(C)C(=O)O)cc1` (stereo not drawn) [Ibuprofen, ibuprofen], for which, in data set [2], the “Anti-inflammatory activity (% inhibition ± SEM) 3 hours” value is reported as 81.32±0.59 ^a % and the “Anti-inflammatory activity (% inhibition ± SEM) 4 hours” value is given as 79.23±0.4 ^a %. Moreover, the “Gastric ulceration / mucosal damage (histopathology, in words)” value with gastric mucosa (60 mg/kg) is “mucosal cell damage”. Further, the “Ulcerogenic activity (severity index ± SEM)” value with gastric mucosa (60 mg/kg oral, killed after 17 hours, mean score minus control score) is 1.16±0.4.

One may read the inhibition as how much of the control response was suppressed.
